The list is not random: actives were taken first. Their share in the collection is about 2.9%.
NALP1 inh: blocks the NALP1 inflammasome reconstituted in yeast; inhibition, % at 10 µM; hit rate 0.61% among 280,000; S. cerevisiae NALP1/ASC/caspase-1 growth, X-gal OD620, 72 h; in the data active = inhibition mostly above about 24%, no sharp cut-off; inactive = mostly below about 32%
IMP-1 inh: blocks Pseudomonas aeruginosa IMP-1 metallo-beta-lactamase; purified IMP-1, nitrocefin hydrolysis, epi-absorbance fluorescence; inhibition, % at 5.6 µM; hit rate 0.45% among 290,000; AID 1556;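 active = inhibition above the mean plus 3 SD of all compounds in the same screening run, cut at about 4.5% in these data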
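Assay system: purified IMP-1; Quantity: IMP-1 0.2 nM before substrate addition; Medium: HEPES buffer pH 7.1 with ZnSO4 and Brij 35; Incubation: 15 min enzyme–compound preincubation, then 25 min nitrocefin reaction, 25 °C; Signal: fluorescence quenching readout, ex 480/em 530 nm; Controls: DMSO with and without IMP-1; Repeats: singlicate testing.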
FID counter: fluorescent intercalator displacement, NS3 helicase counter-screen; DNA fluorescent intercalator displacement, fluorescence; inhibition, % at 7.9 µM; hit rate 0.17% among 290,000; AID 1845; in the data active = inhibition above about 37%;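 note: higher means more ethidium bromide displaced from hairpin DNA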
VIM-2 inhibitor: inhibitors of Pseudomonas aeruginosa VIM-2 metallo-beta-lactamase. purified VIM-2, nitrocefin hydrolysis, epi-absorbance fluorescence. inhibition, % at 5.6 µM. hit rate 0.89% among 290,000;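 active = inhibition above the mean of all tested compounds plus 3 SD, cutoff set per screening run, cut at about 7.5% in these data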;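 note: red hydrolysis product quenches plate fluorescence so inhibitors raise well fluorescence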
Mot1-301 SUMO: SUMOylation pathway inhibition by Mot1-301 growth rescue. hit rate 1% among 320,000. growth rescue, % at 18.8 µM. S. cerevisiae Mot1-301 growth rescue, ATP luminescence, 38.5C; percent above DMSO median, 100 means doubled;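 active = every valid replicate shows activation above 250% relative to neutral control wells; inactive = the rest, any valid replicate at or below 250%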
SUMO HTRF inh: inhibitors of human SUMOylation (UBC9); AID 2006; hit rate 0.36% among 290,000; inhibition, % at 35 µM; HTRF SUMOylation assay, SAE1/SAE2 + UBC9, in vitro; in the data active = inhibition above about 50%, passing the limit was not always enough; inconclusive = no clear call, values can overlap the other calls
Target sequence (P63279 whole entry, looked up): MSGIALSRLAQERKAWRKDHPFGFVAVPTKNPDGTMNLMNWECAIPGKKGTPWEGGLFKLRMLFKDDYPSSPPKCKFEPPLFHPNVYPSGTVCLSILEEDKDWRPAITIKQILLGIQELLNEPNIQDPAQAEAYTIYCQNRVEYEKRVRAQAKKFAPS
Yeast Mot1 SUMO: inhibits SUMO pathway, affecting Mot1-301 yeast growth; shares compounds with Mot1-301 SUMO; S. cerevisiae Mot1-301 galactose growth, ATP luminescence, 24 h; -100 = growth of slx-deleted rescue strain; growth activity, percent, % at 42 µM; 2,300 tested, under 10 active; AID 493004;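 active = Signal drops as the depositor expects, and the fitted half-maximal dose is no more than ten times the top valid tested dose; inconclusive = Poor fit, or a flat curve whose signal drops by 30% to 70%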;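 note: more negative values mean stronger growth rescue toward the control strain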
A number is an active result.

Cc1cc(C)cc(C(=O)Oc2cc(C)[nH]c(=O)c2[N+](=O)[O-])c1 was read as NALP1 inh inactive, IMP-1 inh inactive, FID counter inactive, VIM-2 inhibitor inactive, Mot1-301 SUMO 366.2, SUMO HTRF inh inactive and Yeast Mot1 SUMO inactive.
Screening Cc1sc(NC(=O)c2ccco2)c(C(c2cccnc2)N2CCN(c3ccc(F)cc3)CC2)c1C (centres undefined) returned NALP1 inh inactive, IMP-1 inh inactive, FID counter inactive, VIM-2 inhibitor inactive, Mot1-301 SUMO inactive and SUMO HTRF inh inactive.
For CCn1nnc(-c2ccccc2NC(=O)c2cnccn2)n1 the results were IMP-1 inh inactive, FID counter inactive, VIM-2 inhibitor inactive, Mot1-301 SUMO 407 and Yeast Mot1 SUMO inactive.
Screening CCOc1ccc(Br)cc1S(=O)(=O)NC1=NCCCCC1 returned Mot1-301 SUMO inactive.
`Cc1ccc(S(=O)(=O)N(CC(=O)NCC2CCCO2)Cc2ccc(F)cc2)cc1` (centres undefined) gave NALP1 inh inactive, IMP-1 inh inactive, FID counter inactive, VIM-2 inhibitor inactive, Mot1-301 SUMO inactive and SUMO HTRF inh inactive.
For O=S(=O)(c1cccc(S(=O)(=O)N2CCC(N3CCCCC3)CC2)c1)N1CCOCC1 the results were NALP1 inh inactive, IMP-1 inh inactive, FID counter inactive, VIM-2 inhibitor inactive and SUMO HTRF inh inactive.
For Cc1ccc(N(C(C)C(=O)O)S(=O)(=O)c2c(C)n[nH]c2C)cc1 (centres undefined) the results were NALP1 inh inactive, IMP-1 inh inactive, FID counter inactive, VIM-2 inhibitor inactive, Mot1-301 SUMO 531, SUMO HTRF inh inactive and Yeast Mot1 SUMO inactive.
CCCOC(=O)c1c(NC(=O)/C=C/c2cnn(C)c2C)sc(C(=O)OC)c1C was read as NALP1 inh inactive, IMP-1 inh inactive, FID counter inactive, VIM-2 inhibitor inactive, Mot1-301 SUMO active, SUMO HTRF inh inactive and Yeast Mot1 SUMO inactive.
`CCOC1(OCC)C(c2ccc(Cl)cc2)C(C#N)(C#N)C1(OCC)OCC` (centres undefined) gave IMP-1 inh inactive, FID counter inactive, VIM-2 inhibitor inactive, Mot1-301 SUMO 495, SUMO HTRF inh inactive and Yeast Mot1 SUMO inactive.
`Cc1ccc(C(=O)O)cc1[N+](=O)[O-]` gave Mot1-301 SUMO 365 and Yeast Mot1 SUMO inactive.
For COc1ccc(/C=C2/SC(=S)N(Cc3ccccc3)C2=O)cc1O the results were NALP1 inh inactive, IMP-1 inh inactive, FID counter inactive, VIM-2 inhibitor inactive, Mot1-301 SUMO inactive and SUMO HTRF inh inactive.
For NC(=O)C1CCCN(C(=S)NCc2ccc3c(c2)OCO3)C1 (centres undefined) the results were NALP1 inh inactive, IMP-1 inh inactive, FID counter inactive, VIM-2 inhibitor inactive, Mot1-301 SUMO inactive and SUMO HTRF inh inactive.
For CS(=O)(=O)N(Cc1ccccc1)c1ccccc1C(=O)N1CCN(c2ccccc2)CC1 the results were NALP1 inh inactive, IMP-1 inh inactive, FID counter inactive, VIM-2 inhibitor inactive, Mot1-301 SUMO inactive and SUMO HTRF inh inactive.
CCNc1nc(NCC)n2c(SCC(=O)Nc3ccc(F)cc3[N+](=O)[O-])nnc2n1 was read as NALP1 inh inactive, IMP-1 inh inactive, FID counter inactive, VIM-2 inhibitor inactive, Mot1-301 SUMO inactive and SUMO HTRF inh inactive.
For Cc1ccc(C(C(=O)Nc2ccc3c(c2)OCO3)N(C)C(=O)Cc2c[nH]c3ccccc23)cc1 (centres undefined) the results were NALP1 inh inactive, IMP-1 inh inactive, FID counter inactive, VIM-2 inhibitor inactive, Mot1-301 SUMO 756.0, SUMO HTRF inh inactive and Yeast Mot1 SUMO inactive.
`CC1CCN(C(=O)c2cc(N3C(=O)C4C5CCC(C5)C4C3=O)ccc2Cl)CC1` (centres undefined) gave NALP1 inh inactive, IMP-1 inh inactive, FID counter inactive, VIM-2 inhibitor inactive, Mot1-301 SUMO inactive and SUMO HTRF inh inactive.
`Cc1ccc(C)c(/C=C/C(=O)c2ccccc(=O)c2O)c1` gave NALP1 inh inactive, IMP-1 inh inactive, FID counter inactive, VIM-2 inhibitor inactive, Mot1-301 SUMO inactive and SUMO HTRF inh inactive.
COc1ccc(C(=O)COC(=O)C(CCSC)NC(=O)COc2ccccc2)c(OC)c1 (centres undefined) was read as NALP1 inh inactive, IMP-1 inh inactive, FID counter inactive, VIM-2 inhibitor inactive, Mot1-301 SUMO inactive and SUMO HTRF inh inactive.

Source: PubChem BioAssay
